Laboratory results taken from ChEMBL document CHEMBL3044834, “Novel protoporphyrinogen oxidase inhibitors: 3H-pyrazolo[3,4-d][1,2,3]triazin-4-one derivatives” (J Agric Food Chem, 2008).

Assays:
Digitaria sanguinalis [1] = test: Herbicidal activity against Digitaria sanguinalis (hairy crabgrass) assessed as inhibition of fresh weed plant weight at 93.75 g/ha using pre-emergence treatment protocol; type: functional
Digitaria sanguinalis [2] = test: Herbicidal activity against Digitaria sanguinalis (hairy crabgrass) assessed as inhibition of fresh weed plant weight at 45 g/ha using pre-emergence treatment protocol; type: functional
[3] = target: T1, Protoporphyrinogen IX oxidase (Zea mays, UniProt Q9M629); test: Inhibition of protoporphyrinogen oxidase in Zea mays (maize) seedlings leaves etioplasts using protoporphyrinogen IX incubated for 30 min by fluorescence spectroscopy
T1 sequence (Q9M629 whole entry): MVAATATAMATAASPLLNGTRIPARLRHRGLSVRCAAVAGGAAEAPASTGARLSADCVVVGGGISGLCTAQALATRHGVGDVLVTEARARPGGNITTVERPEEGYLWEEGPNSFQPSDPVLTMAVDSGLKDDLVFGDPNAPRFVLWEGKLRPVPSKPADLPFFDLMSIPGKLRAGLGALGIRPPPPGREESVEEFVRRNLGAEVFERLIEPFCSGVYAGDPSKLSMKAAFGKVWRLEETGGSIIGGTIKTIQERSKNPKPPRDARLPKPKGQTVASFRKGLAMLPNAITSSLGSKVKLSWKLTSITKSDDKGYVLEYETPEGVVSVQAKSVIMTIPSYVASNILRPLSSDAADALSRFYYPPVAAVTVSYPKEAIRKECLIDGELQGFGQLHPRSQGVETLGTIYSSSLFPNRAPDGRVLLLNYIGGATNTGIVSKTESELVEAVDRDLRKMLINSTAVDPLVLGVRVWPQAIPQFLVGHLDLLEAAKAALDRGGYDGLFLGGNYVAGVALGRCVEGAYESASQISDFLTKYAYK

Amaranthus retroflexus [4] = test: Herbicidal activity against Amaranthus retroflexus assessed as inhibition of fresh weed plant weight at 45 g/ha using pre-emergence treatment protocol; type: functional
Amaranthus retroflexus [5] = test: Herbicidal activity against Amaranthus retroflexus assessed as inhibition of fresh weed plant weight at 93.75 g/ha using pre-emergence treatment protocol; type: functional
[6] = system: Brassica rapa subsp. oleifera; test: Herbicidal activity against Brassica rapa subsp. oleifera assessed as inhibition of fresh weed plant weight at 93.75 g/ha using pre-emergence treatment protocol; type: functional
[7] = system: Brassica rapa subsp. oleifera; test: Herbicidal activity against Brassica rapa subsp. oleifera assessed as inhibition of fresh weed plant weight at 45 g/ha using pre-emergence treatment protocol; type: functional
[8] = system: Brassica rapa subsp. oleifera; test: Herbicidal activity against Brassica rapa subsp. oleifera assessed as inhibition of fresh weed plant weight at 187.5 g/ha using pre-emergence treatment protocol; type: functional
Echinochloa crus-galli [9] = test: Herbicidal activity against Echinochloa crus-galli (barnyard grass) assessed as inhibition of fresh weed plant weight at 22.5 g/ha using pre-emergence treatment protocol; type: functional
How it was run: (§1)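 Test compounds made up as emulsions by dissolving in 100 µL N,N-dimethylformamide, then adding a little Tween 20 and water. For post-emergence, weed seedlings at one leaf and one stem were sprayed at the same rates as the pre-emergence test. Fresh weight was recorded 15 days after treatment and expressed as percent inhibition versus controls. All treatments were run in triplicate.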

[10] = system: Brassica rapa subsp. oleifera; test: Herbicidal activity against Brassica rapa subsp. oleifera assessed as inhibition of fresh weed plant weight at 22.5 g/ha using pre-emergence treatment protocol; type: functional
Echinochloa crus-galli [11] = test: Herbicidal activity against Echinochloa crus-galli (barnyard grass) assessed as inhibition of fresh weed plant weight at 93.75 g/ha using pre-emergence treatment protocol; type: functional
Echinochloa crus-galli [12] = test: Herbicidal activity against Echinochloa crus-galli (barnyard grass) assessed as inhibition of fresh weed plant weight at 45 g/ha using pre-emergence treatment protocol; type: functional
Digitaria sanguinalis [13] = test: Herbicidal activity against Digitaria sanguinalis (hairy crabgrass) assessed as inhibition of fresh weed plant weight at 22.5 g/ha using pre-emergence treatment protocol; type: functional
Amaranthus retroflexus [14] = test: Herbicidal activity against Amaranthus retroflexus assessed as inhibition of fresh weed plant weight at 187.5 g/ha using pre-emergence treatment protocol; type: functional
Digitaria sanguinalis [15] = test: Herbicidal activity against Digitaria sanguinalis (hairy crabgrass) assessed as inhibition of fresh weed plant weight at 187.5 g/ha using pre-emergence treatment protocol; type: functional
Echinochloa crus-galli [16] = test: Herbicidal activity against Echinochloa crus-galli (barnyard grass) assessed as inhibition of fresh weed plant weight at 187.5 g/ha using pre-emergence treatment protocol; type: functional; how it was run: as §1
Amaranthus retroflexus [17] = test: Herbicidal activity against Amaranthus retroflexus assessed as inhibition of fresh weed plant weight at 22.5 g/ha using pre-emergence treatment protocol; type: functional

Compound: C#CCN1C(=O)COc2cc(F)c(N3C(=O)C4=C(CCCC4)C3=O)cc21 [FLUMIOXAZIN]
- inhibition at 93.75 g/ha (Digitaria sanguinalis [1]): 100%
- inhibition at 45 g/ha (Digitaria sanguinalis [2]): 100%
- IC50 [3]: 3.24 nM
- inhibition at 45 g/ha (Amaranthus retroflexus [4]): 100%
- inhibition at 93.75 g/ha (Amaranthus retroflexus [5]): 100%
- inhibition at 93.75 g/ha [6]: 100%
- inhibition at 45 g/ha [7]: 100%
- inhibition at 187.5 g/ha [8]: 100%
- inhibition at 22.5 g/ha (Echinochloa crus-galli [9]): 40.9%
- inhibition at 22.5 g/ha [10]: 92.6%
- inhibition at 93.75 g/ha (Echinochloa crus-galli [11]): 100%
- inhibition at 45 g/ha (Echinochloa crus-galli [12]): 71.4%
- inhibition at 22.5 g/ha (Digitaria sanguinalis [13]): 85.4%
- inhibition at 187.5 g/ha (Amaranthus retroflexus [14]): 100%
- inhibition at 187.5 g/ha (Digitaria sanguinalis [15]): 100%
- inhibition at 187.5 g/ha (Echinochloa crus-galli [16]): 100%
- inhibition at 22.5 g/ha (Amaranthus retroflexus [17]): 100%
